{"source": "ChEMBL document CHEMBL1151957", "about": "“Design and synthesis of novel C14-hydroxyl substituted triptolide derivatives as potential selective antitumor agents” (J Med Chem, 2009)", "key": {"SK-OV-3 [1]": {"test_system": "SK-OV-3", "test": "Cytotoxicity against human SKOV3 cells by SRB assay", "assay_type": "functional, cell-based", "method_in_brief": "(§1)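 Cells grown in RPMI 1640 with 10% heat-inactivated FBS, 2 mmol/L glutamine, 10 mmol/L HEPES pH 7.4, 5% CO2, 37 °C; MCF-7/ADR also given 1 mmol/L pyruvate and 0.01 mg/mL insulin. Treated in triplicate with graded concentrations for 72 h at 37 °C, read by SRB. IC50 (50% growth inhibition vs control) by logit method; three independent experiments.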"}, "MDA-MB-468": {"test_system": "MDA-MB-468", "test": "Cytotoxicity against human MDA-MB-468 cells by SRB assay", "assay_type": "functional, cell-based", "method_in_brief": "as §1"}, "PC-3 [2]": {"test_system": "PC-3", "test": "Cytotoxicity against human PC3 cells by SRB assay", "assay_type": "functional, cell-based", "method_in_brief": "as §1"}, "MDA-MB-231": {"test_system": "MDA-MB-231", "test": "Cytotoxicity against human MDA-MB-231 cells after 72 hrs […]", "assay_type": "functional, cell-based", "conditions": "MDA-MB-231, 72 h", "method_in_brief": "(§2)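 Cells grown at 37 °C in 5% CO2 in RPMI 1640 with 10% heat-inactivated FBS, glutamine, antibiotics and HEPES; MCF-7 medium also had sodium pyruvate and insulin. Cells in 96-well plates were treated in triplicate with graded concentrations for 72 h at 37 °C. Read-out was MTT for leukemia lines and SRB for solid-tumor lines. IC50 was set relative to control by the logit method, as mean ± SD of three independent experiments.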"}, "HCT-15": {"test_system": "HCT-15", "test": "Cytotoxicity against human HCT15 cells after 72 hrs […]", "assay_type": "functional, cell-based", "conditions": "HCT-15, 72 h", "method_in_brief": "as §2"}, "[3]": {"test": "Cytotoxicity against human 786-O cells after 72 hrs […]", "assay_type": "functional, cell-based", "conditions": "786-0, 72 h", "method_in_brief": "as §2"}, "HCT-116": {"test_system": "HCT-116", "test": "Cytotoxicity against human HCT116 cells after 72 hrs […]", "assay_type": "functional, cell-based", "conditions": "HCT-116, 72 h", "method_in_brief": "as §2"}, "[4]": {"test": "Cytotoxicity against human HO8910 cells after 72 hrs by […]", "assay_type": "functional, cell-based", "conditions": "HO-8910, 72 h", "method_in_brief": "as §2"}, "[5]": {"test": "Cytotoxicity against human SW1116 cells after 72 hrs by […]", "assay_type": "functional, cell-based", "conditions": "SW 1116, 72 h", "method_in_brief": "as §2"}, "Bel-7402": {"test_system": "Bel-7402", "test": "Cytotoxicity against human Bel7402 cells after 72 hrs by […]", "assay_type": "functional, cell-based", "conditions": "Bel-7402, 72 h", "method_in_brief": "as §2"}, "SGC-7901": {"test_system": "SGC-7901", "test": "Cytotoxicity against human SGC7901 cells after 72 hrs by SRB assay", "conditions": "SGC-7901, 72 h"}, "MOLT-4": {"test_system": "MOLT-4", "test": "Cytotoxicity against human MOLT4 cells after 72 hrs by MTT assay", "assay_type": "functional, cell-based", "conditions": "MOLT-4, 72 h", "method_in_brief": "as §2"}, "KB": {"test_system": "KB", "test": "Cytotoxicity against human KB cells after 72 hrs […]", "assay_type": "functional, cell-based", "method_in_brief": "as §2"}, "U-251": {"test_system": "U-251", "test": "Cytotoxicity against human U251 cells after 72 hrs […]", "assay_type": "functional, cell-based", "conditions": "U-251, 72 h", "method_in_brief": "as §2"}, "[6]": {"test": "Cytotoxicity against human Rh30 cells after 72 hrs by […]", "assay_type": "functional, cell-based", "conditions": "SJRH30, 72 h", "method_in_brief": "as §2"}, "K562": {"test_system": "K562", "test": "Cytotoxicity against human K562 cells after 72 hrs by MTT assay", "assay_type": "functional, cell-based", "conditions": "K562, 72 h", "method_in_brief": "as §2"}, "HeLa": {"test_system": "HeLa", "test": "Cytotoxicity against human HeLa cells after 72 hrs […]", "assay_type": "functional, cell-based", "method_in_brief": "as §2"}, "MCF7": {"test_system": "MCF7", "test": "Cytotoxicity against human MCF7 cells after 72 hrs […]", "assay_type": "functional, cell-based", "conditions": "MCF7, 72 h", "method_in_brief": "as §2"}, "SK-OV-3 [7]": {"test_system": "SK-OV-3", "test": "Cytotoxicity against human SKOV3 cells after 72 hrs by […]", "assay_type": "functional, cell-based", "conditions": "SK-OV-3, 72 h", "method_in_brief": "as §2"}, "A549": {"test_system": "A549", "test": "Cytotoxicity against human A549 cells after 72 hrs by SRB assay", "conditions": "A549, 72 h"}, "MKN-28": {"test_system": "MKN-28", "test": "Cytotoxicity against human MKN28 cells after 72 hrs […]", "assay_type": "functional, cell-based", "conditions": "MKN-28, 72 h", "method_in_brief": "as §2"}, "SMMC-7721": {"test_system": "SMMC-7721", "test": "Cytotoxicity against human SMMC7721 cells after 72 hrs […]", "assay_type": "functional, cell-based", "conditions": "SMMC-7721, 72 h", "method_in_brief": "as §2"}, "DU-145": {"test_system": "DU-145", "test": "Cytotoxicity against human DU145 cells after 72 hrs by […]", "assay_type": "functional, cell-based", "conditions": "DU-145, 72 h", "method_in_brief": "as §2"}, "PC-3 [8]": {"test_system": "PC-3", "test": "Cytotoxicity against human PC3 cells after 72 hrs by […]", "assay_type": "functional, cell-based", "conditions": "PC-3, 72 h", "method_in_brief": "as §2"}}, "data": [{"smiles": "CC(C)[C@]12O[C@H]1[C@@H]1O[C@]13[C@]1(O[C@H]1C[C@H]1C4=C(CC[C@@]13C)C(=O)OC4)[C@]2(O)CO", "values": [{"measurement": "IC50", "setting": "SK-OV-3 [1]", "result": "> 100000", "unit": "nM"}, {"measurement": "IC50", "setting": "MDA-MB-468", "result": "> 100000", "unit": "nM"}, {"measurement": "IC50", "setting": "PC-3 [2]", "result": "> 100000", "unit": "nM"}]}, {"smiles": "CC(C)[C@]12O[C@H]1[C@@H]1O[C@]13[C@]1(O[C@H]1C[C@H]1C4=C(CC[C@@]13C)C(=O)OC4)[C@H]2O", "note": "[EPITRIPTOIIDE]", "values": [{"measurement": "IC50", "setting": "SK-OV-3 [1]", "result": 790, "unit": "nM"}, {"measurement": "IC50", "setting": "MDA-MB-468", "result": 1320, "unit": "nM"}, {"measurement": "IC50", "setting": "PC-3 [2]", "result": 1600, "unit": "nM"}]}, {"smiles": "CC(C)[C@]12O[C@H]1[C@@H]1O[C@]13[C@]1(O[C@H]1C[C@H]1C4=C(CC[C@@]13C)C(=O)OC4)[C@@]21CO1", "values": [{"measurement": "IC50", "setting": "SK-OV-3 [1]", "result": 1560, "unit": "nM"}, {"measurement": "IC50", "setting": "MDA-MB-468", "result": 1920, "unit": "nM"}, {"measurement": "IC50", "setting": "PC-3 [2]", "result": 2700, "unit": "nM"}]}, {"smiles": "CC(C)[C@]12O[C@H]1[C@@H]1O[C@@]13[C@@]1(C)CCC4=C(COC4=O)[C@]1(O)C[C@@H]1O[C@@]13[C@]21CO1", "values": [{"measurement": "IC50", "setting": "SK-OV-3 [1]", "result": 1860, "unit": "nM"}, {"measurement": "IC50", "setting": "MDA-MB-468", "result": 2370, "unit": "nM"}, {"measurement": "IC50", "setting": "PC-3 [2]", "result": 7340, "unit": "nM"}]}, {"smiles": "CC(C)[C@]12O[C@H]1[C@@H]1O[C@]13[C@]1(O[C@H]1C[C@H]1C4=C(CC[C@@]13C)C(=O)OC4)[C@@H]2O", "note": "[TRIPTOLIDE]", "values": [{"measurement": "IC50", "setting": "MDA-MB-231", "result": 24, "unit": "nM"}, {"measurement": "IC50", "setting": "HCT-15", "result": 29, "unit": "nM"}, {"measurement": "IC50", "setting": "[3]", "result": 22, "unit": "nM"}, {"measurement": "IC50", "setting": "SK-OV-3 [1]", "result": 9, "unit": "nM"}, {"measurement": "IC50", "setting": "HCT-116", "result": 10, "unit": "nM"}, {"measurement": "IC50", "setting": "[4]", "result": 28, "unit": "nM"}, {"measurement": "IC50", "setting": "[5]", "result": 52, "unit": "nM"}, {"measurement": "IC50", "setting": "Bel-7402", "result": 20, "unit": "nM"}, {"measurement": "IC50", "setting": "SGC-7901", "result": 15, "unit": "nM"}, {"measurement": "IC50", "setting": "MOLT-4", "result": 17, "unit": "nM"}, {"measurement": "IC50", "setting": "KB", "result": 43, "unit": "nM"}, {"measurement": "IC50", "setting": "U-251", "result": 49, "unit": "nM"}, {"measurement": "IC50", "setting": "[6]", "result": 14, "unit": "nM"}, {"measurement": "IC50", "setting": "K562", "result": 50, "unit": "nM"}, {"measurement": "IC50", "setting": "HeLa", "result": 47, "unit": "nM"}, {"measurement": "IC50", "setting": "MCF7", "result": 19, "unit": "nM"}, {"measurement": "IC50", "setting": "SK-OV-3 [7]", "result": 10, "unit": "nM"}, {"measurement": "IC50", "setting": "MDA-MB-468", "result": 10, "unit": "nM"}, {"measurement": "IC50", "setting": "A549", "result": 59, "unit": "nM"}, {"measurement": "IC50", "setting": "MKN-28", "result": 200, "unit": "nM"}, {"measurement": "IC50", "setting": "SMMC-7721", "result": 18, "unit": "nM"}, {"measurement": "IC50", "setting": "DU-145", "result": 24, "unit": "nM"}, {"measurement": "IC50", "setting": "PC-3 [8]", "result": 43, "unit": "nM"}, {"measurement": "IC50", "setting": "PC-3 [2]", "result": 20, "unit": "nM"}]}]}
